In ChEMBL document CHEMBL3593239, “PABA/NO lead optimization: Improved targeting of cytotoxicity to glutathione S-transferase P1-overexpressing cancer cells” (Bioorg Med Chem, 2015):
pIC50: −log10 of the molar value. Calls of active or inactive are those of the source. The calls are words filed in the database; no cut-off is given here.

Columns and labels:
[1] = Stability of the compound in phosphate buffer assessed as first-order initial rate constant for hydrolysis at pH 7.4 at 25 degC by HPLC trapping method; assay type: physicochemical
[2] = Stability of the compound in phosphate buffer assessed as first-order initial rate constant for hydrolysis at pH 7.4 at 37 degC by HPLC trapping method; assay type: physicochemical
[3] = Stability of the compound in phosphate buffer assessed as pseudo-first order rate constant at pH 7.4 at 37 degC by HPLC trapping method in presence of GSH; assay type: physicochemical
[4] = target: T1, Glutathione S-transferase P (Homo sapiens, UniProt P09211); assay: Prodrug conversion in phosphate buffer assessed as GSTP1 (unknown origin)-mediated nitric oxide release at 1 uM at pH 7.4 at 37 degC after 1 to 30 mins by LC/MS-MS analysis; assay type: ADME; conditions: pH 7.4, 1 µM
T1 sequence (P09211 whole entry): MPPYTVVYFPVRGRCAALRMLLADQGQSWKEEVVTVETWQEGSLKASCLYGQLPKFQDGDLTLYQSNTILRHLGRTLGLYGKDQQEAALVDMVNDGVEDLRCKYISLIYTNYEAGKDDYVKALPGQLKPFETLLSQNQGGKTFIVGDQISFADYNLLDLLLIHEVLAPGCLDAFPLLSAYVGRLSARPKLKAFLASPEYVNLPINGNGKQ
Method in brief: (§1)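 Test compound at 1 µM reacted with 4 mM GSH containing 4 nM GSTP1 in 0.1 M phosphate, pH 7.4, at 37 °C. Products identified by LC–MS traces taken at 60 s and 30 min.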

[5] = target: T1, Glutathione S-transferase P; assay: Drug metabolism in phosphate buffer assessed as formation of GSTP1 (unknown origin)-mediated (S)-2-amino-5-((R)-1-(carboxymethylamino)-3-(4-cyano-5-(4-(methylamino)benzoyloxy)-2-nitrophenylthio)-1-oxopropan-2-ylamino)-5-oxopentanoic acid at 1 uM at pH 7.4 at 37 degC after 1 to 30 mins by LC-MS/MS analysis in presence of GSH; assay type: ADME; conditions: pH 7.4, 1 µM; method in brief: as §1
[6] = target: T1, Glutathione S-transferase P; assay: Prodrug conversion in phosphate buffer assessed as GSTP1 (unknown origin)-mediated nitric oxide release […] measured per mol of compound at pH 7.4 at 37 degC by chemiluminescence assay in presence of GSH; assay type: ADME
[7] = target: T2, Glutathione S-transferase A1 (Homo sapiens, UniProt P08263); assay: Drug metabolism in phosphate buffer assessed as ratio of GSTA1 (unknown origin)-mediated (S)-2-amino-5-((R)-1-(carboxymethylamino)-3-(4-cyano-5-hydroxy-2-nitrophenylthio)-1-oxopropan-2-ylamino)-5-oxopentanoic acid formation from nitric oxide release pathway to GSTA1 (unknown origin)-mediated (Z)-1-(4-cyano-5-hydroxy-2-nitrophenoxy)-3,3-dimethyltriaz-1-ene 2-oxide formation from nitric oxide retained pathway at 1 uM at pH 7.4 at 37 degC after 30 mins by LC-MS/MS analysis in presence of GSH; assay type: ADME; conditions: pH 7.4, 0.5 h
T2 sequence (P08263 whole entry): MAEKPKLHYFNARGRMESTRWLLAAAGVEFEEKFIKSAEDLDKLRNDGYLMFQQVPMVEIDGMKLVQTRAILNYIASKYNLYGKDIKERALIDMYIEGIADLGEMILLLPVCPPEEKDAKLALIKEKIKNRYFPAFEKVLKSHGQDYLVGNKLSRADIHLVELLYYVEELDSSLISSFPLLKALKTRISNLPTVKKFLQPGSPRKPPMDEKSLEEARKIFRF
Method in brief: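 Products analysed by LC–MS. The ratio is the NO-release-pathway product over the NO-retained-pathway phenolic product.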

[8] = target: T1, Glutathione S-transferase P; assay: Drug metabolism in human HL-60 cells assessed as GSTP1-mediated metabolite formation at 1 uM after 10 mins by LC-MS/MS analysis; assay type: ADME, cell-based; conditions: hl-60, 10 min
Method in brief: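 HL-60 cells plated in flasks and incubated overnight at 37 °C, then treated with 1 µM compound for varying times. Cells broken by two freeze (−80 °C)/thaw (37 °C) cycles in 0.1% formic acid/acetonitrile 3:7. Precipitate spun out at 14,000g for 15 min. Supernatant filtered and analysed by LC–MS/MS on C18 with acetonitrile/water/0.1% formic acid gradient and ESI-QTOF detection.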

HL-60 [9] = assay: Cytotoxicity against human HL60 cells assessed as growth inhibition after 72 hrs by MTT assay; assay type: functional, cell-based; conditions: HL-60, 72 h
Method in brief: (§2)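 HL-60 and U937 cells from ATCC, grown per supplier protocol, seeded and exposed to increasing concentrations for 72 h. Viability was read with a Promega assay run per the manufacturer's protocol. Six repeats per concentration, three independent experiments. IC50 derived by curve fitting.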

U-937 = assay: Cytotoxicity against human U937 cells assessed as growth inhibition after 72 hrs by MTT assay; assay type: functional, cell-based; conditions: U-937, 72 h; method in brief: as §2
HL-60 [10] = assay: Induction of apoptosis in human HL60 cells assessed as activation of caspase 8 at 10 uM after 24 hrs by Western blot analysis; assay type: functional, cell-based
HL-60 [11] = assay: Induction of apoptosis in human HL60 cells assessed as activation of caspase 7 at 10 uM after 24 hrs by Western blot analysis; assay type: functional, cell-based
HL-60 [12] = assay: Induction of apoptosis in human HL60 cells assessed as cleavage of PARP at 10 uM after 24 hrs by Western blot analysis; assay type: functional, cell-based
HL-60 [13] = assay: Induction of SAPK/JNK phosphorylation in human HL-60 cells at 5 to 20 uM after 24 hrs by Western blot analysis

K [1]: 0.3 ×10⁻⁵ /s
K [2]: 1.1 ×10⁻⁴ /s
K [3]: 5.1 ×10⁻³ /s
Drug metabolism [4]: metabolite_detected
Drug metabolism [5]: metabolite_detected
NO yield [6]: > 1.9 mol/mol
Ratio [7]: 1
Drug metabolism [8]: metabolite_detected
SMILES: CNc1ccc(C(=O)Oc2cc(O/N=[N+](\[O-])N(C)C)c([N+](=O)[O-])cc2C#N)cc1
pIC50 (HL-60 [9]): 5.05
pIC50 (U-937): 5.19
Activity (HL-60 [10]): Active
Activity (HL-60 [11]): Active
Activity (HL-60 [12]): Active
Activity (HL-60 [13]): Active
